Assay results as given in ChEMBL document CHEMBL4715828, “Identification of N-benzyltetrahydroisoquinolines as novel anti-neuroinflammatory agents” (2018).
Activity calls are given as the source filed them. The calls are words filed in the database; no cut-off is given here.

Key:
BV-2 [1] = assay: Anti-neuroinflammatory activity in mouse BV2 cells assessed as inhibition of LPS-induced TNF-alpha production by measuring TNF-alpha level at 50 uM preincubated for 1 hr followed by LPS stimulation and measured after 24 hrs by ELISA (reference value: 100 +/- 0%); format: functional; details: time 25 hrs
Procedure, shortened: (§1)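 BV2 murine microglia in DMEM:F-12 (1:1) with 10% heat-inactivated FBS and penicillin/streptomycin, 5% CO2, seeded at 5 x 10^5 cells/mL in 12-well plates and attached overnight. Compound in DMSO (0.1% v/v final) added 1 h before LPS (E. coli O55:B5, 100 ng/mL) for 24 h. Medium centrifuged, then assayed by ELISA. Values are % of LPS, mean ± SEM, three experiments.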

BV-2 [2] = assay: Anti-neuroinflammatory activity in mouse BV2 cells assessed as inhibition of LPS-induced TNF-alpha production preincubated for 1 hr followed by LPS treatment and measured after 24 hrs by ELISA; format: functional, cell-based; details: dose 12-50 µM, time 25.0 hrs; procedure, shortened: as §1
BV-2 [3] = assay: Anti-neuroinflammatory activity in mouse BV2 cells assessed as inhibition of LPS-induced IL-6 production preincubated for 1 hr followed by LPS treatment and measured after 24 hrs by ELISA; format: functional, cell-based; details: dose 25-50 µM, time 25.0 hrs; procedure, shortened: as §1
BV-2 [4] = assay: Anti-neuroinflammatory activity in mouse BV2 cells assessed as inhibition of LPS-induced nitrite production preincubated for 1 hr followed by LPS treatment and measured after 24 hrs by Griess assay; format: functional, cell-based; details: dose 6-50 µM, time 25.0 hrs
Procedure, shortened: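 BV2 cells seeded at 5 x 10^5 cells/mL in 12-well plates and attached overnight. Compound (0.1% v/v DMSO final) given 1 h before LPS 100 ng/mL for 24 h. Medium centrifuged to remove floating cells, then nitrite read by Griess kit. Mean ± SEM from three experiments.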

Microglia [5] = assay: Anti-neuroinflammatory activity in primary mouse microglia cells assessed as reduction in LPS-induced IL-1beta mRNA expression at 100 uM preincubated for 1 hr followed by LPS treatment for 2 hrs by qPCR analysis; format: functional, cell-based; details: time 3.0 hrs
Procedure, shortened: (§2)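 Primary microglia come from cortical cells of 1-2-day neonatal mice, grown in DMEM/F12 with 10% FBS and 2 mM glutamine, plus 5 ng/ml GM-CSF from day 3. Cells shaken off at day 13-14, plated at 5 x 10^5 cells/mL and attached overnight. Compound given 1 h before LPS 100 ng/mL for 2 or 4 h, then RNA extracted and qPCR run. Mean ± SEM, three experiments.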

Microglia [6] = assay: Anti-neuroinflammatory activity in primary mouse microglia cells assessed as reduction in LPS-induced IL-1beta mRNA expression at 100 uM preincubated for 1 hr followed by LPS treatment for 4 hrs by qPCR analysis; format: functional, cell-based; details: time 5.0 hrs; procedure, shortened: as §2
Microglia [7] = assay: Anti-neuroinflammatory activity in primary mouse microglia cells assessed as reduction in LPS-induced IL-23p19 mRNA expression at 100 uM preincubated for 1 hr followed by LPS treatment for 2 hrs by qPCR analysis; format: functional, cell-based; details: time 3.0 hrs; procedure, shortened: as §2
Microglia [8] = assay: Anti-neuroinflammatory activity in primary mouse microglia cells assessed as reduction in LPS-induced IL-23p19 mRNA expression at 100 uM preincubated for 1 hr followed by LPS treatment for 4 hrs by qPCR analysis; format: functional, cell-based; details: time 5.0 hrs; procedure, shortened: as §2
Microglia [9] = assay: Anti-neuroinflammatory activity in primary mouse microglia cells assessed as reduction in LPS-induced IL-12p35 mRNA expression at 100 uM preincubated for 1 hr followed by LPS treatment for 2 hrs by qPCR analysis; format: functional, cell-based; details: time 3.0 hrs; procedure, shortened: as §2
Microglia [10] = assay: Anti-neuroinflammatory activity in primary mouse microglia cells assessed as reduction in LPS-induced IL-12p35 mRNA expression at 100 uM preincubated for 1 hr followed by LPS treatment for 4 hrs by qPCR analysis; format: functional, cell-based; details: time 5.0 hrs; procedure, shortened: as §2
Microglia [11] = assay: Anti-neuroinflammatory activity in primary mouse microglia cells assessed as reduction in LPS-induced IL-12p40 mRNA expression at 100 uM preincubated for 1 hr followed by LPS treatment for 2 hrs by qPCR analysis; format: functional, cell-based; details: time 3.0 hrs; procedure, shortened: as §2
Microglia [12] = assay: Anti-neuroinflammatory activity in primary mouse microglia cells assessed as reduction in LPS-induced IL-12p40 mRNA expression at 100 uM preincubated for 1 hr followed by LPS treatment for 4 hrs by qPCR analysis; format: functional, cell-based; details: time 5.0 hrs; procedure, shortened: as §2
Microglia [13] = assay: Anti-neuroinflammatory activity in primary mouse microglia cells assessed as reduction in LPS-induced GM-CSF mRNA expression at 100 uM preincubated for 1 hr followed by LPS treatment for 2 hrs by qPCR analysis; format: functional, cell-based; details: time 3.0 hrs; procedure, shortened: as §2
Microglia [14] = assay: Anti-neuroinflammatory activity in primary mouse microglia cells assessed as reduction in LPS-induced GM-CSF mRNA expression at 100 uM preincubated for 1 hr followed by LPS treatment for 4 hrs by qPCR analysis; format: functional, cell-based; details: time 5.0 hrs; procedure, shortened: as §2
Microglia [15] = assay: Anti-neuroinflammatory activity in primary mouse microglia cells assessed as reduction in LPS-induced TNF mRNA expression at 100 uM preincubated for 1 hr followed by LPS treatment for 2 hrs by qPCR analysis; format: functional, cell-based; details: time 3.0 hrs; procedure, shortened: as §2
Microglia [16] = assay: Anti-neuroinflammatory activity in primary mouse microglia cells assessed as reduction in LPS-induced TNF mRNA expression at 100 uM preincubated for 1 hr followed by LPS treatment for 4 hrs by qPCR analysis; format: functional, cell-based; details: time 5.0 hrs; procedure, shortened: as §2
Microglia [17] = assay: Anti-neuroinflammatory activity in primary mouse microglia cells assessed as reduction in LPS-induced IL6 mRNA expression at 100 uM preincubated for 1 hr followed by LPS treatment for 2 hrs by qPCR analysis; format: functional, cell-based; details: time 3.0 hrs; procedure, shortened: as §2
Microglia [18] = assay: Anti-neuroinflammatory activity in primary mouse microglia cells assessed as reduction in LPS-induced IL6 mRNA expression at 100 uM preincubated for 1 hr followed by LPS treatment for 4 hrs by qPCR analysis; format: functional, cell-based; details: time 5.0 hrs; procedure, shortened: as §2
BV-2 [19] = assay: Anti-neuroinflammatory activity in mouse BV2 cells assessed as inhibition of LPS-induced TNF-alpha production by measuring TNF-alpha level at 1 uM preincubated for 1 hr followed by LPS stimulation and measured after 24 hrs by ELISA (reference value: 100 +/- 0%); format: functional; set-up: scale not given: the % may be the effect or the level left; details: time 25 hrs; procedure, shortened: as §1

SMILES | TNF-alpha level (% of LPS control) (BV-2 [1]) [%] | other results
Clc1cccc(Cl)c1CN1CCc2cc3c(cc2C1)OCO3 | 107 | 
COc1cccc(OC)c1CN1CCc2cc3c(cc2C1)OCO3 | 39 | Activity (BV-2 [2]): Dose-dependent effect; Activity (BV-2 [3]): Dose-dependent effect; Activity (BV-2 [4]): Dose-dependent effect; Activity (Microglia [5]): Active; Activity (Microglia [6]): Active; Activity (Microglia [7]): Active; Activity (Microglia [8]): Active; Activity (Microglia [9]): Active; Activity (Microglia [10]): Active; Activity (Microglia [11]): inactive; Activity (Microglia [12]): inactive; Activity (Microglia [13]): Active; Activity (Microglia [14]): Active; Activity (Microglia [15]): inactive; Activity (Microglia [16]): inactive; Activity (Microglia [17]): Active; Activity (Microglia [18]): Active
FC(F)(F)c1ccc(CN2CCc3cc4c(cc3C2)OCO4)cc1 | 102 | 
COc1ccc2c(c1OC)C[N+]1(Cc3ccccc3)CCc3cc4c(cc3C1C2)OCO4.[Br-] (centres undefined) | 22 | 
COc1cccc(OC)c1CN1CCc2ccccc2C1 | 78 | 
COc1ccccc1CN1CCc2cc3c(cc2C1)OCO3 | 78 | 
COc1cccc(CN2CCc3cc4c(cc3C2)OCO4)c1OC | 61 | 
COc1cccc(CN2CCc3ccccc3C2)c1OC | 95 | 
COc1ccc2c(c1OC)CN1CCc3cc4c(cc3C1C2)OCO4 (centres undefined) [TETRAHYDROBERBERINE] | 45 | 
COc1cccc(OC)c1C(=O)N1CCc2cc3c(cc2C1)OCO3 | 73 | 
COc1ccc2c(c1)CN(Cc1c(OC)cccc1OC)CC2 | 82 | 
COc1ccc(CN2CCc3cc4c(cc3C2)OCO4)c(OC)c1 | 103 | 
COc1ccc(CC2c3cc4c(cc3CCN2C)OCO4)cc1OC (centres undefined) | 77 | 
COc1ccc2cc3[n+](cc2c1OC)CCc1cc2c(cc1-3)OCO2.[Cl-] [BERBERINE CHLORIDE] |  | Activity (BV-2 [19]): 25%
COc1ccc(CC2c3cc4c(cc3CC[N+]2(C)C)OCO4)cc1OC.[I-] (centres undefined) | 97 | 
Cc1cccc(C)c1CN1CCc2cc3c(cc2C1)OCO3 | 101 | 
COc1ccc(CN2CCc3cc4c(cc3C2)OCO4)cc1 | 88 | 
COc1cc(CN2CCc3cc4c(cc3C2)OCO4)cc(OC)c1 | 89 | 
COc1cccc(CN2CCc3cc4c(cc3C2)OCO4)c1 | 78 | 
c1ccc(CN2CCc3cc4c(cc3C2)OCO4)cc1 | 90 | 
COc1ccc(CC2NCCc3cc4c(cc32)OCO4)cc1OC (centres undefined) | 77 | 
COc1ccc2c(c1)CCN(Cc1c(OC)cccc1OC)C2 | 64 | 
